Measurements from paper PMC7056512 (Cancer research, 2020).
Like-named read-outs stand apart in the source and are kept apart here.

Assays:
[1] = test system: HNSCC cell lines (013C, 036C, 049C, 067C); assay: nonadherent sphere formation; format: cell-based, human; details: 1,000nM
How it was run: (§1)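 3x10^3 cells/well in ultra-low-attachment wells with serum-free DMEM/F12 plus 10ng/ml EGF and 10ng/ml bFGF; medium supplemented on days 4, 7 and 10. Spheres (>50µm) imaged, counted and sized (diameter) at day 10. Replicates: 013C n=4 (16 wells); 036C, 049C and 067C n=3 (12 wells).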

[2] = test system: HNSCC cells and patient-matched CAFs; assay: protein synthesis, methionine analog incorporation; format: cell-based, human; details: for suppression of translation: 100nM, all cells; for inhibition of protein synthesis: at concentrations between 10 and 100nM, 1.5h treatment
[3] = target: cap-independent translation of capless luciferase mRNA; assay: in vitro translation of uncapped poly; format: biochemical, rabbit; details: read-out: IC50, in vitro cap-independent translation; 30 min at 30°C
[4] = target: eEF2 release from the ribosome (Homo sapiens, UniProt P13639); assay: co-immunoprecipitation of eEF2 with ribosomal protein RPL13a; format: cell-based; details: 100nM; 013C and 036C cells
19 HNSCC cell lines = assay: cell growth, CellTiter-Glo, 5 days; format: cell-based, human; details: read-out: average IC50, growth, average of 19 HNSCC lines
Det562 HNSCC cells [5] = assay: clonogenic survival assay; format: cell-based, human; details: read-out: IC50, clonogenicity, drug 24h, then 9 days growth
[6] = test system: HNSCC cancer cells (Detroit562, FaDu); assay: clonogenic radio-modulation; format: cell-based, human; details: multiple SVC112 doses
[7] = test system: four non-transformed normal lines; assay: clonogenic radio-modulation; format: cell-based
036C cells [8] = assay: SRB antiproliferative assay; format: cell-based, human; details: read-out: IC50, antiproliferative
067C cells [9] = assay: SRB antiproliferative assay; format: cell-based, human; details: read-out: IC50, antiproliferative
049C cells [10] = assay: SRB antiproliferative assay; format: cell-based, human; details: read-out: IC50, antiproliferative
013C cells [11] = assay: SRB antiproliferative assay; format: cell-based, human; details: read-out: IC50, antiproliferative
036C cells [12] = assay: nonadherent sphere formation; format: cell-based, human; details: 1,000nM, 10 days
How it was run: as §1

067C cells [13] = assay: nonadherent sphere formation; format: cell-based, human; details: 1,000nM, 10 days
How it was run: as §1

013C cells [14] = assay: nonadherent sphere formation; format: cell-based, human; details: 1,000nM, 10 days
How it was run: as §1

049C cells [15] = assay: nonadherent sphere formation; format: cell-based, human; details: 1,000nM, 10 days
How it was run: as §1

CUHN036 CSCs = assay: sphere formation by CSCs sorted from PDX tumors; format: cell-based, human; details: 1,000nM
How it was run: (§2)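 CSCs sorted from PDX tumours plated at 1x10^4 per well in ultra-low-attachment wells. Medium was serum-free DMEM/F12 with 10ng/ml EGF and 10ng/ml bFGF, supplemented on days 4, 7 and 10. After 14 days, all spheres >50µm imaged, counted and diameter measured.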

CUHN004 CSCs = assay: sphere formation by CSCs sorted from PDX tumors; format: cell-based, human; details: 1,000nM
How it was run: as §2

CUHN013 CSCs = assay: sphere formation by CSCs sorted from PDX tumors; format: cell-based, human; details: 1,000nM
CUHN036 PDX = assay: PDX efficacy study; format: in vivo, Athymic Nude-Foxn1^nu mice; details: for T/C (treatment vs control): twice weekly, day 28
How it was run: (§3)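 Tumor pieces from 4th-8th-generation PDX implanted on both flanks of 6-10-week-old female mice. Anesthetized mice shielded except flank tumors and irradiated at 3 Gy (115 cGy/min) twice weekly for four weeks. Test compound given IP at 60mg/kg right after irradiation and 6h later. Tumors measured twice weekly. ALDH+CD44high CSC fraction measured by flow cytometry on day 28, then related to tumor treatment/control ratio by linear regression.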

CUHN047 PDX = assay: PDX efficacy study; format: in vivo, Athymic Nude-Foxn1^nu mice; details: for T/C (treatment vs control): twice weekly, day 28
How it was run: as §3

CUHN004 PDX = assay: PDX efficacy study; format: in vivo, Athymic Nude-Foxn1^nu mice
CUHN013 PDX = assay: PDX efficacy study; format: in vivo, Athymic Nude-Foxn1^nu mice
How it was run: as §3

036C cells [16] = assay: protein synthesis, methionine analog incorporation; format: cell-based, human; details: 1nM
067C cells [17] = assay: protein synthesis, methionine analog incorporation; format: cell-based, human; details: 1nM
013C cells [18] = assay: protein synthesis, methionine analog incorporation; format: cell-based, human; details: 10nM
Myc in 036C cells = assay: Western blot densitometry of Myc; format: cell-based, human; details: 24h
Myc in 049C cells = assay: Western blot densitometry of Myc; format: cell-based, human; details: 24h
Myc in 067C cells = assay: Western blot densitometry of Myc; format: cell-based, human; details: 24h
Myc in 013C cells = assay: Western blot densitometry of Myc; format: cell-based, human; details: 24h
013C, 049C, 067C cells = assay: ribosome profiling; format: cell-based, human; details: 1,000nM, 6h
How it was run: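 Cells grown 48h in 10cm dishes to ~75% confluence, then treated 6h with DMSO or test compound at 1,000nM. Libraries built with the TruSeq Ribo Profile mammalian protocol. Total mRNA fragments and ribosome-protected fragments sequenced on Illumina HiSeq. RPF counts normalised to RNA-seq, with a >2-fold enrichment cutoff.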

Det562 HNSCC cells [19] = details: read-out: IC50, proliferation
[20] = SVC112 alone, 60mg/kg IP at 0h and 6h
[21] = radiation (3Gy) plus SVC112 60mg/kg
[22] = radiation plus SVC112, by day 28

COC(=O)C[C@](O)(CCCC(C)(C)O)C(=O)O[C@@H]1C(OC)=C[C@]23CCCN2CCc2cc4c(cc2[C@H]13)OCO4 [HHT, Homoharringtonine, reference compound]
sphere formation [1]: blocked nearly all sphere formation | suppression of translation [2]: > 85% | inhibition of protein synthesis [2]: Greater than 75%

Meta Br-N-29-H derivative of RA-VII [SVC112]
IC50 [3]: 81 ± 16 nM | release of eEF2 from the ribosome (immunoprecipitation of eEF2 with Rpl13a) [4]: blocked the release of eEF2 from the ribosome | IC50 (19 HNSCC cell lines): 155 nM | IC50 (Det562 HNSCC cells [5]): ~15 nM | dose-modifying factor (DMF) of radiation [6]: > 1 | dose-modifying factor (DMF) of radiation [7]: near or below 1 | IC50 (036C cells [8]): 3.8 nM | IC50 (067C cells [9]): 9.3 nM | IC50 (049C cells [10]): 24.1 nM | IC50 (013C cells [11]): 50.5 nM | sphere formation blocked (036C cells [12]): 100% | sphere formation blocked (067C cells [13]): 79% | sphere formation blocked (013C cells [14]): 74% | sphere formation blocked (049C cells [15]): 48% | sphere formation by CSCs (CUHN036 CSCs): blocked sphere formation | sphere formation by CSCs (CUHN004 CSCs): blocked sphere formation | sphere formation by CSCs (CUHN013 CSCs): formed fewer, albeit normal-sized spheres | T/C (treatment vs control) (CUHN036 PDX; [20]): 0.45±0.12 | T/C (treatment vs control) (CUHN036 PDX; [21]): 0.08±0.08 | tumors that continued to regress and did not regrow after ending treatment (CUHN036 PDX; radiation plus SVC112, after end of treatment): six of eight | tumors with complete regression (CUHN036 PDX; [22]): four of twelve | decrease of CSC fraction (ALDH+CD44hi) in tumors (CUHN036 PDX; radiation plus SVC112, day 28): 10.4 fold | T/C (treatment vs control) (CUHN047 PDX; [20]): 0.37±0.07 | T/C (treatment vs control) (CUHN047 PDX; [21]): −0.02±0.03 | tumors with complete regression (CUHN047 PDX; [22]): six out of ten | decrease of CSC fraction (ALDH+CD44hi) in tumors (CUHN047 PDX; radiation plus SVC112, day 28): 7.6 fold | T/C (treatment vs control) (CUHN004 PDX; radiation (3Gy) plus SVC112 60mg/kg, twice weekly, day 28): 0.19±0.05 | decrease of CSC fraction (ALDH+CD44hi) in tumors (CUHN004 PDX; radiation plus SVC112, day 28): 7.9 fold | tumor response (CUHN013 PDX; SVC112 alone or with radiation, twice weekly): did not respond to any treatment | decrease of CSC fraction (ALDH+CD44hi) in tumors (CUHN013 PDX; radiation plus SVC112, day 28): 2.4 fold | suppression of translation [2]: > 85% | inhibition of protein synthesis [2]: Greater than 75% | decrease of protein synthesis (036C cells [16]): > 50% | decrease of protein synthesis (067C cells [17]): > 50% | inhibition of protein synthesis (013C cells [18]): ~ 50% | Myc reduction (Myc in 036C cells): > 80% | Myc reduction (Myc in 049C cells): > 80% | Myc reduction (Myc in 067C cells): > 80% | Myc level, % of baseline (Myc in 013C cells): > 60% | increase in captured ribosome protected fragments of DUSP1 (013C, 049C, 067C cells): 238 fold | increase in captured ribosome protected fragments of MAFF (013C, 049C, 067C cells): 346 fold | increase in captured ribosome protected fragments of NUAK2 (013C, 049C, 067C cells): 666 fold | increase in captured ribosome protected fragments of SERTAD1 (013C, 049C, 067C cells): 1699 fold | IC50 (Det562 HNSCC cells [19]): ~280 nM
